Activity calls are given as the source filed them. The calls are words filed in the database; no cut-off is given here.
Tests used:
[1] = system: Sorghum bicolor; assay: Herbicidal activity against Sorghum bicolor at 450 g ai/ha in greenhouse in vivo test; assay type: functional, organism-based
[2] = system: Echinochloa crus-galli; assay: Inhibition of stem growth of Echinochloa crus-galli at 100 mg/L; assay type: functional
Summary of the method: (§1)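 Seeds of each species were grown in Petri dishes with 10 seeds per dish, at 28 °C, 70–80% RH, 16:8 h light:dark photoperiod and 3000 lx light for 5 days. Root and stem lengths were measured for the 10 seeds and averaged. Each test and its controls were run in three replicates, and the data were given probit analysis.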

[3] = system: Cucumis sativus; assay: Herbicidal activity against Cucumis sativus at 450 g ai/ha in greenhouse in vivo test; assay type: functional, organism-based
[4] = system: Triticum aestivum; assay: Inhibition of stem growth of Triticum aestivum at 100 mg/L; assay type: functional; summary of the method: as §1
[5] = system: Brassica rapa subsp. oleifera; assay: Inhibition of root growth of Brassica campestris at 100 mg/L; assay type: functional; summary of the method: as §1
[6] = system: Tetranychus cinnabarinus; assay: Insecticidal activity against Tetranychus cinnabarinus at 250 mg/L; assay type: functional
Summary of the method: (§2)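 Groups of 10 of each species were placed in glass Petri dishes and sprayed with test solution using a Potter sprayer. After air-drying, they were held under normal rearing conditions. Mortality at 72 h was taken from the number and size of live larvae relative to untreated controls.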

[7] = system: Sorghum bicolor; assay: Inhibition of root growth of Sorghum bicolor at 100 mg/L; assay type: functional; summary of the method: as §1
[8] = system: Echinochloa crus-galli; assay: Herbicidal activity against Echinochloa crus-galli at 450 g ai/ha in greenhouse in vivo test; assay type: functional, organism-based
[9] = system: Radish; assay: Inhibition of root growth of Raphanus sativus at 100 mg/L; assay type: functional; summary of the method: as §1
[10] = system: Echinochloa crus-galli; assay: Inhibition of root growth of Echinochloa crus-galli at 100 mg/L; assay type: functional; summary of the method: as §1
[11] = system: Sorghum bicolor; assay: Inhibition of stem growth of Sorghum bicolor at 100 mg/L; assay type: functional; summary of the method: as §1
[12] = system: Triticum aestivum; assay: Inhibition of root growth of Triticum aestivum at 100 mg/L; assay type: functional; summary of the method: as §1
[13] = system: Radish; assay: Inhibition of stem growth of Raphanus sativus at 100 mg/L; assay type: functional; summary of the method: as §1
[14] = system: Triticum aestivum; assay: Herbicidal activity against Triticum aestivum at 450 g ai/ha in greenhouse in vivo test; assay type: functional, organism-based
[15] = system: Radish; assay: Herbicidal activity against Raphanus sativus at 450 g ai/ha in greenhouse in vivo test; assay type: functional, organism-based
[16] = system: Cucumis sativus; assay: Inhibition of stem growth of Cucumis sativus at 100 mg/L; assay type: functional; summary of the method: as §1
[17] = system: Brassica rapa subsp. oleifera; assay: Inhibition of stem growth of Brassica campestris at 100 mg/L; assay type: functional; summary of the method: as §1
[18] = system: Aphis; assay: Insecticidal activity against Aphis medicagini at 250 mg/L; assay type: functional; summary of the method: as §2
[19] = system: Brassica rapa subsp. oleifera; assay: Herbicidal activity against Brassica campestris at 450 g ai/ha in greenhouse in vivo test; assay type: functional, organism-based
[20] = system: Cucumis sativus; assay: Inhibition of root growth of Cucumis sativus at 100 mg/L; assay type: functional; summary of the method: as §1

SMILES	Activity [1]	inhibition at 100 µg/mL [2] [%]	Activity [3]	inhibition at 100 µg/mL [4] [%]	inhibition at 100 µg/mL [5] [%]	Activity [6] [%]	inhibition at 100 µg/mL [7] [%]	Activity [8]	inhibition at 100 µg/mL [9] [%]	inhibition at 100 µg/mL [10] [%]	inhibition at 100 µg/mL [11] [%]	inhibition at 100 µg/mL [12] [%]	inhibition at 100 µg/mL [13] [%]	Activity [14]	Activity [15]	inhibition at 100 µg/mL [16] [%]	inhibition at 100 µg/mL [17] [%]	Activity [18] [%]	Activity [19]	inhibition at 100 µg/mL [20] [%]
Cc1ccc(Cn2nnn(-c3ccc(Cl)cc3)c2=O)cc1	inactive	0	inactive	0	0	0	0	inactive	0	0	0	0	0	inactive	inactive	0	0	3.3	inactive	0
CCOC(=O)Cn1nnn(-c2ccc(Cl)cc2)c1=O	inactive	0	inactive	30	85	0	20	inactive	80	0	20	30	40	inactive	inactive	0	70	8.3	inactive	0
O=c1n(Cc2nnc(SCc3ccccc3F)s2)nnn1-c1ccc(Cl)cc1	inactive	70	inactive	80	80	0	70	inactive	80	60	70	80	60	inactive	inactive	70	70	18.6	inactive	70
CCCCCCCCSc1nnc(Cn2nnn(-c3ccc(Cl)cc3)c2=O)o1	inactive	0	inactive	0	0	2.9	0	inactive	0	0	0	0	0	inactive	inactive	0	0	3.3	inactive	0
CCOC(=O)C(C)n1nnn(-c2ccc(Cl)cc2)c1=O (stereo not given)	inactive	0	inactive	70	0	97.1	95	inactive	70	0	40	80	50	inactive	inactive	0	0	0	inactive	0
CCCSc1nnc(Cn2nnn(-c3ccc(Cl)cc3)c2=O)s1	inactive	80	inactive	70	70	0	80	inactive	70	80	0	70	70	inactive	inactive	70	60	0	inactive	50
Cc1cccc(Cn2nnn(-c3ccc(Cl)cc3)c2=O)c1	inactive	0	inactive	0	80	4.3	0	inactive	80	0	0	0	70	inactive	inactive	0	90	8.3	inactive	0
COc1cccc(Cn2nnn(-c3ccc(Cl)cc3)c2=O)c1	inactive	0	inactive	0	0	0	0	inactive	0	0	0	0	0	inactive	inactive	0	0	3.3	inactive	0
C=CCSc1nnc(Cn2nnn(-c3ccc(Cl)cc3)c2=O)s1	inactive	70	inactive	40	60	72.9	60	inactive	40	60	0	50	40	inactive	inactive	0	40	0	inactive	0
O=c1n(Cc2cccc(F)c2)nnn1-c1ccc(Cl)cc1	inactive	0	inactive	40	0	5.7	0	inactive	0	70	0	40	0	inactive	inactive	30	0	0	inactive	50
O=c1c(Cn2nnn(-c3ccccc3Cl)c2=O)coc2ccccc12	inactive	0	inactive	30	50	2.9	50	inactive	50	0	30	0	30	inactive	inactive	0	30	13.3	inactive	0
C=CCn1nnn(-c2ccccc2Cl)c1=O	inactive	0	inactive	50	0	98.6	0	inactive	0	0	0	50	0	inactive	–	60	60	1.7	inactive	0
CC(C)(C)c1ccc(CSc2cnn(C(C)(C)C)c(=O)c2Cl)cc1 [PYRIDABEN]	–	–	–	–	–	100	–	–	–	–	–	–	–	–	–	–	–	–	–	–
